Source: ChEMBL document CHEMBL1145556, “Development of potent and selective phosphinic peptide inhibitors of angiotensin-converting enzyme 2” (J Med Chem, 2008)

Experiments:
[1] = biological target: Angiotensin-converting enzyme 2 (Homo sapiens, UniProt Q9BYF1); assay: Inhibition of ACE2
In short: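 Recombinant ACE2 (0.3 nM final) preincubated with inhibitor for 45 min, then Mca-APK(Dnp) substrate (35 µM final) added. Run at 25 °C in 50 mM Hepes pH 6.8, 1 M NaCl, 10 µM ZnCl2. Fluorescence rise followed continuously (ex 320, em 405 nm) at under 10% substrate use. Triplicates at five inhibitor concentrations giving 20–80% inhibition; Ki by the Horovitz–Levitzki method.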

[2] = biological target: T1, Carboxypeptidase A1 (Bos taurus, UniProt P00730); assay: Inhibition of bovine carboxypeptidase A
T1 sequence (P00730 whole entry): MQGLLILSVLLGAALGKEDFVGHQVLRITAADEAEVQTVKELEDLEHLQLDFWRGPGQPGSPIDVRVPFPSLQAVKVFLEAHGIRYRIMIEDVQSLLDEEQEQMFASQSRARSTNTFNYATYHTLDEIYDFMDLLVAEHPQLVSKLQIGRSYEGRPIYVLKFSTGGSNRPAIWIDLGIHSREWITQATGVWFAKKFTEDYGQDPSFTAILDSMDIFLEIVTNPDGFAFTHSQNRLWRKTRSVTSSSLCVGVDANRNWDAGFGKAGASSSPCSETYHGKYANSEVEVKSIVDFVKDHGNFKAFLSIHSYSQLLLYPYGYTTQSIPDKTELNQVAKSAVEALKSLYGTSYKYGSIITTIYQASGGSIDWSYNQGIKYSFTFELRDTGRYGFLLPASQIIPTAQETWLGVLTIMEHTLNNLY
In short: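 Bovine pancreatic carboxypeptidase A (0.5 nM) mixed with inhibitor in 50 mM Tris-HCl, 1 M NaCl, pH 7.5. Reaction started by adding furylacryloyl-Phe-Phe (50 µM).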

[3] = Inhibition of ACE
In short: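 Somatic ACE (0.5 nM) with Mca-Ala-Ser-Asp-Lys-Dpa-OH substrate (15 µM). Otherwise as for ACE2: 45 min enzyme–inhibitor preincubation, 25 °C, 50 mM Hepes pH 6.8, 1 M NaCl, 10 µM ZnCl2. Continuous fluorescence read-out (ex 320, em 405 nm) of initial rates. Triplicates at five concentrations spanning 20–80% inhibition; Ki by the Horovitz–Levitzki method.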

Angiotensin-converting enzyme 2, sequence (Q9BYF1 whole entry): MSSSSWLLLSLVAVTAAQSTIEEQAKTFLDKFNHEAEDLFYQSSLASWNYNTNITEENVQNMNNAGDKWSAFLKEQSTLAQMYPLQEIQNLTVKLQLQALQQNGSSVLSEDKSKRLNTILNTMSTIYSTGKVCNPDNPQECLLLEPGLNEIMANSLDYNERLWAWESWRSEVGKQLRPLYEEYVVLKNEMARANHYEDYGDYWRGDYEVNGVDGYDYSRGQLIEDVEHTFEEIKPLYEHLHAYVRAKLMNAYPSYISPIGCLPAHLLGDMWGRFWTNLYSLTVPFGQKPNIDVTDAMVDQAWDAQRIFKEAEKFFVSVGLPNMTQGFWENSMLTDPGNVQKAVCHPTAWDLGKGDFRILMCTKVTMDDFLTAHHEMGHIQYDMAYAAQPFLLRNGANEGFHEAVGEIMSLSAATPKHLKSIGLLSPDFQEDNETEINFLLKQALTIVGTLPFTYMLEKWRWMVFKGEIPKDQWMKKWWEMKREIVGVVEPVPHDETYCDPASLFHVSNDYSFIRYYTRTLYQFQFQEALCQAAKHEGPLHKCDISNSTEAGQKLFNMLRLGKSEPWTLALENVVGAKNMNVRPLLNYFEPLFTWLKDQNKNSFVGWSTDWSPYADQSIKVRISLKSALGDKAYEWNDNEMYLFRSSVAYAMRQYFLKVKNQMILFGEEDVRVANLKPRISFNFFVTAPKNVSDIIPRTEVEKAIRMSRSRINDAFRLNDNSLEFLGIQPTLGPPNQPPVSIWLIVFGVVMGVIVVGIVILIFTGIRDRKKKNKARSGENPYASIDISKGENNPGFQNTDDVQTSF

| Ki [1] | Ki [2] | Ki [3] | SMILES |
| --- | --- | --- | --- |
| 3 µM | – | – | C[C@H](CP(=O)(O)[C@H]1CCCN1C(=O)OCc1ccccc1)C(=O)O |
| 0.007 µM | – | – | CC(=O)N[C@@H](CCC(=O)O)C(=O)N1CCC[C@@H]1P(=O)(O)C[C@@H](Cc1ccccc1)C(=O)O |
| 0.92 µM | 0.0003 µM | – | CC(=O)N[C@@H](CC(C)C)C(=O)N[C@H](Cc1ccccc1)P(=O)(O)C[C@@H](Cc1ccccc1)C(=O)O |
| 0.00035 µM | – | – | CC(=O)N[C@@H](CC(C)C)C(=O)N1CCC[C@@H]1P(=O)(O)C[C@@H](Cc1ccccc1)C(=O)O (stereo in doubt; 28) |
| 0.0065 µM | – | – | CC(=O)N[C@@H](CCCCN)C(=O)N1CCC[C@@H]1P(=O)(O)C[C@@H](Cc1ccccc1)C(=O)O |
| 0.0052 µM | – | – | CC(=O)N[C@@H](Cc1ccccc1)C(=O)N1CCC[C@@H]1P(=O)(O)C[C@@H](Cc1ccccc1)C(=O)O |
| 0.0075 µM | – | – | CC(=O)N[C@@H](C)C(=O)N1CCC[C@@H]1P(=O)(O)C[C@@H](Cc1ccccc1)C(=O)O |
| 0.0007 µM | 0.06 µM | > 10 µM | CC(=O)N[C@@H](Cc1c[nH]cn1)C(=O)N1CCC[C@@H]1P(=O)(O)C[C@@H](Cc1ccccc1)C(=O)O (stereo in doubt) |
| 0.3 µM | – | – | O=C(O)[C@H](Cc1ccccc1)CP(=O)(O)[C@H]1CCCN1C(=O)OCc1ccccc1 |
| 0.0052 µM | – | – | CC(=O)N[C@@H](Cc1ccc(O)cc1)C(=O)N1CCC[C@@H]1P(=O)(O)C[C@@H](Cc1ccccc1)C(=O)O |
| > 10 µM | – | – | CC(C)C[C@@H](N)P(=O)(O)C[C@@H](Cc1ccccc1)C(=O)O |
| 0.22 µM | > 10 µM | – | CC(=O)N[C@@H](Cc1c[nH]cn1)C(=O)N[C@H](CC(C)C)P(=O)(O)CC(Cc1cc(-c2ccccc2)no1)C(=O)O (stereo partly specified) |
| > 10 µM | – | – | N[C@H](Cc1ccccc1)P(=O)(O)C[C@@H](Cc1ccccc1)C(=O)O |
| 8 µM | – | – | CC(C)C[C@@H](NC(=O)OCc1ccccc1)P(=O)(O)C[C@@H](Cc1ccccc1)C(=O)O |
| 0.00125 µM | 0.035 µM | > 10 µM | CC(=O)N[C@@H](CC(C)C)C(=O)N1CCC[C@@H]1P(=O)(O)CC(Cc1cc(-c2ccccc2)no1)C(=O)O (stereo partly specified) |
| 0.3 µM | – | – | CC(C)C[C@H](CP(=O)(O)[C@H]1CCCN1C(=O)OCc1ccccc1)C(=O)O |
| 0.00013 µM | 0.0005 µM | > 10 µM | CC(=O)N[C@@H](CC(C)C)C(=O)N1CCC[C@@H]1P(=O)(O)C[C@@H](Cc1ccccc1)C(=O)O (stereo in doubt) |
| 0.0021 µM | – | – | CC(=O)N[C@@H](Cc1c[nH]cn1)C(=O)N1CCC[C@@H]1P(=O)(O)C[C@@H](Cc1ccccc1)C(=O)O (stereo in doubt; 34) |
| 0.0004 µM | 1.05 µM | > 10 µM | CC(=O)N[C@@H](Cc1c[nH]cn1)C(=O)N1CCC[C@@H]1P(=O)(O)CC(Cc1cc(-c2ccccc2)no1)C(=O)O (stereo partly specified) |
| 0.8 µM | 0.175 µM | – | CC(=O)N[C@@H](Cc1c[nH]cn1)C(=O)N[C@H](CC(C)C)P(=O)(O)C[C@@H](Cc1ccccc1)C(=O)O |
| 0.0066 µM | – | – | CC(=O)N[C@H](C(=O)N1CCC[C@@H]1P(=O)(O)C[C@@H](Cc1ccccc1)C(=O)O)C(C)C |

| SMILES | Ki [1] | Ki [2] | Ki [3] |
| --- | --- | --- | --- |
| O=C(O)[C@H](Cc1ccccc1)CP(=O)(O)[C@H]1CCCN1 | > 10 µM | – | – |
| O=C(N[C@H](Cc1ccccc1)P(=O)(O)C[C@@H](Cc1ccccc1)C(=O)O)OCc1ccccc1 | > 10 µM | – | – |
| C[C@@H](N)P(=O)(O)C[C@@H](Cc1ccccc1)C(=O)O | > 10 µM | – | – |
| C[C@@H](NC(=O)OCc1ccccc1)P(=O)(O)C[C@@H](Cc1ccccc1)C(=O)O | > 10 µM | – | – |
